From the RNAGym collection of RNA variant scans (doi:10.1126/science.aae0568)
This sample holds only a part of the variants without activity.

B1: tRNA (parent)
chain: GUUCCGUUGGCGUAAUGGUAACGCGUCUCCCUCCUAAGGAGAAGACUGCGGGUUCGAGUCCCGUACGGAACG

Variants of: B1
Assay: yeast fitness relative to wild type (ratio to wild type); higher = fitter; tRNA-Arg(CCU), competitive growth, 37 C, YPD
Procedure, shortened: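 Amplicons of the tRNA-Arg(CCU) gene were sequenced, 100-nucleotide paired-end, from the start population and from each end population of a pooled yeast competition. The competition, in six parallel replicates, lasted 24 hours in YPD at 37°C. Fitness relative to wild type was calculated from changes in genotype frequencies. Genotypes had to have ≥ 100 starting reads, and estimates < 0.5 were set to 0.5.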

| Variant | yeast fitness |
| --- | --- |
| GUUCCGUUGGCGUAAUGGUAACGCGUCUCCCCCCUAAGGAGAAGACUGCGGGUUCGAGUGCCGUAUGGAUCG [U32C C60G C66U A70U] | ≤ 0.5 |
| GUUCCGUUGGCGUAAUGGUAACGCGUCUCCCCCCUAAGGAGAAGACUGCGGGUUCGAGUCUCGUACGAAACG [U32C C61U G68A] | 0.586 |
| GUUCCGUUGGCGUAAUGGUAACGCGUCUCCCCCCUAAGGAGAAAACUGCGGGUUCGAGUCCCGUACGGAACG [U32C G44A] | 1.03 |
| GUUCCGUUGGCGUAAUGGUAACGCGUCUCCCCCCUAAGGAGAAGACUGCGCGUUCGAGUCUCGUACGGAACG [U32C G51C C61U] | ≤ 0.5 |
| GUUCCGUUGGCGUAAUGGUAACGCGUCUCCCCCCUAAGGAGAAGACCGCGGGUUCGAGUCCCGUACGGAACG [U32C U47C] | 0.974 |
| GUUCCGUUGGCGUAAUGGUAACGCGUCUCCCCCCUAAGGAGAAGACUGCGGCUUCGAGUCCCGUACAGCACG [U32C G52C G67A A69C] | ≤ 0.5 |
| GUUCCGUUGGCGUAAUGGUAACGCGUCUCCCCCCUAAGGAGAAGACUGCGGGUUCGAGUCCCGUACGGAGCG [U32C A70G] | 0.942 |
| GUUCCGUUGGCGUAAUGGUAACGCGUCUCCCCCCUAAGGAGAAGUCUGGGGGUUGGAGUCCCGUACCGAACG [U32C A45U C49G C55G G67C] | ≤ 0.5 |
| GUUCCGUUGGCGUAAUGGUAACGCGUCUCCCCCCUAAGGAGAAGAGUGCGGGUUCGAGUCCCGUGCGGAACG [U32C C46G A65G] | 0.917 |
| GUUCCGUUGGCGUAAUGGUAACGCGUCUCCCCCCUAAGGAGAAGACUGCGGGUUCGAGUGCCGUUCGGAACG [U32C C60G A65U] | ≤ 0.5 |
| GUUCCGUUGGCGUAAUGGUAACGCGUCUCCCCCCUAAGCAGAAGACUGCGGGUUUGAGUCCCGUACGGAACG [U32C G39C C55U] | ≤ 0.5 |
| GUUCCGUUGGCGUAAUGGUAACGCGUCUCCCCCCUAAGGACAAGACUGCGGGUUCGAUUCCCGUACGGAACG [U32C G41C G58U] | 0.533 |
| GUUCCGUUGGCGUAAUGGUAACGCGUCUCCCCCCUAAGGAGAAGACUGCGGGUUCGAGUCCAGUACGGAACG [U32C C62A] | 0.727 |
| GUUCCGUUGGCGUAAUGGUAACGCGUCUCCCCCCUAAGGAGAAGACUGCGGGUUCGAGUCCGGUACGGAACG [U32C C62G] | 0.796 |
| GUUCCGUUGGCGUAAUGGUAACGCGUCUCCCCCCUAAGGAGAAGACUGCGGGUUCGAGUCCUGUACGGAACG [U32C C62U] | 1.02 |
| GUUCCGUUGGCGUAAUGGUAACGCGUCUCCCCCCUAAGGAGAAGACUGCGGGUUCGAGUCCCGUAGGGAUCG [U32C C66G A70U] | 0.811 |
| GUUCCGUUGGCGUAAUGGUAACGCGUCUCCCCCCUAAGCAGAAGACUGCGGGUUCGAGUCUCGUACGGAACG [U32C G39C C61U] | ≤ 0.5 |
| GUUCCGUUGGCGUAAUGGUAACGCGUCUCCCCCCUAAGGAGAAGACUGCGGGUUUGAGUCCCGUACAGAACG [U32C C55U G67A] | ≤ 0.5 |
| GUUCCGUUGGCGUAAUGGUAACGCGUCUCCCCCCUAAGCAGAAGACUGCGGGUUCGAGUCCCGUACCGAACG [U32C G39C G67C] | ≤ 0.5 |

| Variant | yeast fitness |
| --- | --- |
| GUUCCGUUGGCGUAAUGGUAACGCGUCUCCCCCCUAAGGAGAAGACUGCGGGUUCGAGUCCUGUACGGCACG [U32C C62U A69C] | 1.15 |
| GUUCCGUUGGCGUAAUGGUAACGCGUCUCCCCCCUAAGGAGAAGACUGCGGGUUCGAGUGCCGUACGGUACG [U32C C60G A69U] | ≤ 0.5 |
| GUUCCGUUGGCGUAAUGGUAACGCGUCUCCCCCCUAAGGAGAAGACUGCGGGUUUGAGUCCCGUACGGUACG [U32C C55U A69U] | 0.55 |
| GUUCCGUUGGCGUAAUGGUAACGCGUCUCCCCCCUAAGGAGAAGACUGUGGGUUCGAGUCCCGUACGGAACG [U32C C49U] | 0.971 |
| GUUCCGUUGGCGUAAUGGUAACGCGUCUCCCCCCUAAGGACAAGACUGCAGGUUCGAGUCGCGUACGGAACG [U32C G41C G50A C61G] | 0.565 |
| GUUCCGUUGGCGUAAUGGUAACGCGUCUCCCCCUCAAGGAGAAGGCUGCGGGUACGAGUCCCGUACGGAACG [U32C C34U U35C A45G U54A] | ≤ 0.5 |
| GUUCCGUUGGCGUAAUGGUAACGCGUCUCCCCCAUAAGGAGAAGACUGCGGGUUCGAGUCCAGUACGGAACG [U32C C34A C62A] | 0.591 |
| GUUCCGUUGGCGUAAUGGUAACGCGUCUCCCCCCUAAGAUGAAGACUGCGGGUUCGAGUCCCCUACGGAACG [U32C G39A A40U G63C] | ≤ 0.5 |
| GUUCCGUUGGCGUAAUGGUAACGCGUCUCCCCCCUAAGGAGAAGACUGCGGGUUGGAGUCCCGUACGGAACG [U32C C55G] | 0.629 |
| GUUCCGUUGGCGUAAUGGUAACGCGUCUCCCCGCUAGGGAGAAGACUGCGGAUUUGAGUCCCGUUCGGAACG [U32C C33G A37G G52A C55U A65U] | 0.555 |
| GUUCCGUUGGCGUAAUGGUAACGCGUCUCCCCCCUAAGGAGAAGACUGCGGGUUCGUGUCCCGUACGGACCG [U32C A57U A70C] | ≤ 0.5 |
| GUUCCGUUGGCGUAAUGGUAACGCGUCUCCCCCCUAAGGAGAAGACUGCGGGUUCGAGUACCGUACGGAACG [U32C C60A] | 0.645 |
| GUUCCGUUGGCGUAAUGGUAACGCGUCUCCCCCCUAAGGAGAAGACUGCGGGUUCGAGUUCCGUACGGAACG [U32C C60U] | 0.642 |
| GUUCCGUUGGCGUAAUGGUAACGCGUCUCCCCCCUAAGGAGAAGACUGCGGGUUCGAGUCCCGUACAGAACG [U32C G67A] | 0.855 |
| GUUCCGUUGGCGUAAUGGUAACGCGUCUCCCCCCUAAGGAGAAGACUGCGGGUUCGAGUCCCGUACUGAACG [U32C G67U] | 0.861 |
| GUUCCGUUGGCGUAAUGGUAACGCGUCUCCCCCCUAAGGAGAAGACUGCGGGUUCGAGUCCCGUACGGGACG [U32C A69G] | 0.882 |
| GUUCCGUUGGCGUAAUGGUAACGCGUCUCCCCCCUAAGGAGAAGACUGCGGGUUCGAGUCCCGUACGGUACG [U32C A69U] | 0.926 |
| GUUCCGUUGGCGUAAUGGUAACGCGUCUCCCCCCUAAGGAGAAGACUGCGGGUUCGAGUCCCGUACGCAACG [U32C G68C] | 0.808 |
